Source: ChEMBL document CHEMBL1821588, “Synthesis and in vivo evaluation of [O-methyl-11C] N-[3,5-dichloro-2-(methoxy)phenyl]-4-(methoxy)-3-(1-piperazinyl)benzenesulfonamide as an imaging probe for 5-HT6 receptors” (Bioorg Med Chem, 2011)

How the values were obtained:
[1] = Fraction unbound in human plasma by HPLC; type: ADME, cell-free
[2] = Drug uptake in baboon amygdala at 5 mCi, iv measured during 90 mins; type: ADME, organism-based; conditions: papio anubis, in vivo, 1.5 h
Method in brief: (§1)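 Fasted baboon immobilized with ketamine (10 mg/kg, im), then anesthetized with 1.5–2.0% isoflurane by endotracheal tube and kept at 37 °C. A 10 min transmission scan preceded tracer. Tracer given as 5 ± 1 mCi iv bolus (S.A. 2300 ± 250 Ci/mmol). Emission collected 90 min in 3-D mode on HR+ PET. Arterial samples (30 over 90 min) gave the input function.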

[3] = Fraction unbound in baboon plasma by HPLC; type: ADME, cell-free; conditions: papio anubis
[4] = Metabolic stability in baboon plasma assessed as unchanged radioligand at 30 mins by HPLC; type: ADME, cell-free; conditions: papio anubis, read-out: Stability
Method in brief: (§2)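 Arterial blood sampled at 2, 6, 12, 30, 60 and 90 min post-injection and spun; 0.5 ml plasma mixed with 0.7 ml acetonitrile, vortexed, centrifuged 14,000 rpm 4 min. Supernatant run on reverse-phase ODS HPLC (acetonitrile/0.1 M ammonium formate 35:65, 2 ml/min) with radioactivity detection. Parent percentage corrected for background and decay; QC tracer sample injected at start and end.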

[5] = Drug uptake in baboon pareital cortex at 5 mCi, iv measured during 90 mins; type: ADME, organism-based; conditions: papio anubis, in vivo, 1.5 h; method in brief: as §1
[6] = Metabolic stability in baboon plasma assessed as unchanged radioligand at 60 mins by HPLC; type: ADME, cell-free; conditions: papio anubis, read-out: Stability; method in brief: as §2
[7] = Drug uptake in baboon cerebellum at 5 mCi, iv measured during 90 mins; type: ADME, organism-based; conditions: papio anubis, in vivo, 1.5 h; method in brief: as §1
[8] = Metabolic stability in baboon plasma assessed as unchanged radioligand at 4 mins by HPLC; type: ADME, cell-free; conditions: papio anubis, read-out: Stability
[9] = Metabolic stability in baboon plasma assessed as unchanged radioligand at 12 mins by HPLC; type: ADME, cell-free; conditions: papio anubis, read-out: Stability; method in brief: as §2
[10] = Metabolic stability in baboon plasma assessed as unchanged radioligand at 90 mins by HPLC; type: ADME, cell-free; conditions: papio anubis, read-out: Stability; method in brief: as §2
[11] = Drug uptake in baboon hippocampus at 5 mCi, iv measured during 90 mins; type: ADME, organism-based; conditions: papio anubis, in vivo, 1.5 h; method in brief: as §1
[12] = Drug uptake in baboon temporal cortex at 5 mCi, iv measured during 90 mins; type: ADME, organism-based; conditions: papio anubis, in vivo, 1.5 h; method in brief: as §1
[13] = Drug uptake in baboon striatum at 5 mCi, iv measured during 90 mins; type: ADME, organism-based; conditions: papio anubis, in vivo, 1.5 h; method in brief: as §1
[14] = Drug uptake in baboon anterior cingulate at 5 mCi, iv measured during 90 mins; type: ADME, organism-based; conditions: papio anubis, in vivo, 1.5 h; method in brief: as §1
[15] = Metabolic stability in baboon plasma assessed as unchanged radioligand at 2 mins by HPLC; type: ADME, cell-free; conditions: papio anubis, read-out: Stability; method in brief: as §2
[16] = Drug uptake in baboon prefrontal cortex at 5 mCi, iv measured during 90 mins; type: ADME, organism-based; conditions: papio anubis, in vivo, 1.5 h; method in brief: as §1
[17] = Drug uptake in baboon parahippocampal gyrus at 5 mCi, iv measured during 90 mins; type: ADME, organism-based; conditions: papio anubis, in vivo, 1.5 h; method in brief: as §1

fraction unbound [1]: 0.01
Drug uptake [2]: Active
fraction unbound [3]: 0.05
remaining at 0.5 h [4]: 45%
Drug uptake [5]: Active
remaining at 1 h [6]: 32%
Drug uptake [7]: Not Active
remaining at 4 min [8]: 94%
remaining at 0.2 h [9]: 71%
remaining at 1.5 h [10]: 27%
Drug uptake [11]: Active
Drug uptake [12]: Active
Drug uptake [13]: Not Active
Drug uptake [14]: Not Active
remaining at 2 min [15]: 99%
Drug uptake [16]: Not Active
Drug uptake [17]: Active
SMILES: COc1ccc(S(=O)(=O)Nc2cc(Cl)cc(Cl)c2O[11CH3])cc1N1CCNCC1
